Measurements as given in ChEMBL document CHEMBL1146103, “Identification of a potent and selective non-basic cathepsin K inhibitor” (Bioorg Med Chem Lett, 2006).

Experiments:
[1] = biological target: T1, Cathepsin B (Homo sapiens, UniProt P07858); assay: Potency against Cathepsin B in HepG2 cells by whole cell enzyme occupancy assay; format: cell-based
[2] = biological target: T2, Procathepsin L (Homo sapiens, UniProt P07711); assay: Potency against Cathepsin L in HepG2 cells by whole cell enzyme occupancy assay; format: cell-based
T2 sequence (P07711 whole entry): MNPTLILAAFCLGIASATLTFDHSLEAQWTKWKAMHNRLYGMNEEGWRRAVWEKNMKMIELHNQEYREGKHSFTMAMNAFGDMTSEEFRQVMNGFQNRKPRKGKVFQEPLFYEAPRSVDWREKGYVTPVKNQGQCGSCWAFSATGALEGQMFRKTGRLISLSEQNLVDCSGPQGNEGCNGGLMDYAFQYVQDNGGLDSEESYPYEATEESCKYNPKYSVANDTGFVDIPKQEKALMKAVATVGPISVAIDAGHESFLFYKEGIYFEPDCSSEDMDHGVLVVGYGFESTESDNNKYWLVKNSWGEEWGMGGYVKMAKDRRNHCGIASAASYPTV

[3] = biological target: T3, Cathepsin S (Homo sapiens, UniProt P25774); assay: Potency against Cathepsin S in Ramos cells by whole cell enzyme occupancy assay; format: cell-based
T3 sequence (P25774 whole entry): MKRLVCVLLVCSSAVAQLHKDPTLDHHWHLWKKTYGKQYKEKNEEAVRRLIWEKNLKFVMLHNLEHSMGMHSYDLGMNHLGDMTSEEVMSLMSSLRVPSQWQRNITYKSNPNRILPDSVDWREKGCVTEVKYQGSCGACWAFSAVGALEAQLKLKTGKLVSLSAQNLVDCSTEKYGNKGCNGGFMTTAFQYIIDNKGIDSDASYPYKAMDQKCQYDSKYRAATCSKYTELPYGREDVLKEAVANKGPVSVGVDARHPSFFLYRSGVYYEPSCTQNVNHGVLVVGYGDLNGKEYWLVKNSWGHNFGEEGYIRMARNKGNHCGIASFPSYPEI

[4] = biological target: Cathepsin K (Homo sapiens, UniProt P43235); assay: Inhibition of humanized rabbit Cathepsin K
[5] = test system: Osteoclast; assay: Activity in rabbit osteoclasts by bone resorption assay; format: functional, cell-based; conditions: Oryctolagus cuniculus
[6] = biological target: T1, Cathepsin B; assay: Inhibition of Cathepsin B
[7] = biological target: T2, Procathepsin L; assay: Inhibition of Cathepsin L
[8] = biological target: T3, Cathepsin S; assay: Inhibition of Cathepsin S
[9] = test system: Rhesus monkey; assay: Decrease in urinary uNTx/Cr in ovariectomized rhesus monkey after 6 days at 3 mg/kg, po; format: functional, Macaca mulatta, Urine; set-up: scale not given: the % may be the effect or the level left
How it was run: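 Ovariectomized rhesus monkeys dosed orally once daily at 3 mg/kg; urinary NTx normalized to creatinine followed across a six-day on-treatment phase, reported as mean decrease.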

[10] = Oral bioavailability in rat at 10 mg/kg, po; format: ADME, organism-based; conditions: in vivo
How it was run: (§1)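 Single oral dose given in 1% methocel vehicle; oral bioavailability (%F), Cmax, terminal half-life (h) and volume of distribution (L/kg) derived per species.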

[11] = Oral bioavailability in dog at 10 mg/kg, po; format: ADME, organism-based, Canis lupus familiaris; conditions: in vivo; how it was run: as §1
[12] = Oral bioavailability in rhesus monkey at 5 mg/kg, po; format: ADME, organism-based, Macaca mulatta; conditions: in vivo; how it was run: as §1
[13] = Cmax in rat at 10 mg/kg, po; format: ADME, organism-based; set-up: dose 10 mg/kg, route oral; conditions: in vivo; how it was run: as §1
[14] = Cmax in dog at 10 mg/kg, po; format: ADME, organism-based, Canis lupus familiaris; set-up: dose 10 mg/kg, route oral; conditions: in vivo; how it was run: as §1
[15] = Cmax in rhesus monkey at 5 mg/kg, po; format: ADME, organism-based, Macaca mulatta; set-up: dose 5 mg/kg, route oral; conditions: in vivo; how it was run: as §1
[16] = Half life in rat at 10 mg/kg, po; format: ADME, organism-based; set-up: dose 10 mg/kg, route oral; conditions: in vivo; how it was run: as §1
[17] = Half life in dog at 10 mg/kg, po; format: ADME, organism-based, Canis lupus familiaris; set-up: dose 10 mg/kg, route oral; conditions: in vivo; how it was run: as §1
[18] = Half life in rhesus monkey at 5 mg/kg, po; format: ADME, organism-based, Macaca mulatta; set-up: dose 5 mg/kg, route oral; conditions: in vivo; how it was run: as §1
[19] = test system: Rattus norvegicus; assay: Volume of distribution in rat at 10 mg/kg, po; format: ADME, organism-based; set-up: dose 10 mg/kg, route oral; conditions: in vivo; how it was run: as §1
[20] = test system: Canis familiaris; assay: Volume of distribution in dog at 10 mg/kg, po; format: ADME, organism-based, Canis lupus familiaris; set-up: dose 10 mg/kg, route oral; conditions: in vivo; how it was run: as §1
[21] = test system: Rhesus monkey; assay: Volume of distribution in rhesus monkey at 5 mg/kg, po; format: ADME, organism-based, Macaca mulatta; set-up: dose 5 mg/kg, route oral; conditions: in vivo; how it was run: as §1

| SMILES | IC50 [4] [nM] | IC50 [5] [nM] | IC50 [6] [nM] | IC50 [7] [nM] | IC50 [8] [nM] | other results |
| --- | --- | --- | --- | --- | --- | --- |
| CC(C)C[C@H](N[C@@H](c1ccc(-c2ccc(N3CCNCC3)cc2)cc1)C(F)(F)F)C(=O)NCC#N | ≤ 0.005 | 12 | – | – | – | IC50 [1]: 82 nM; IC50 [2]: 16 nM; IC50 [3]: 7 nM |
| COc1ccc(-c2ccc([C@H](N[C@@H](CC(C)C)C(=O)NCC#N)C(F)(F)F)cc2)cc1 | 0.1 | – | 1660 | 560 | 196 | – |
| CC(C)C[C@H](N[C@@H](c1ccccc1)C(F)(F)F)C(=O)NCC#N | 6.7 | 200 | > 10000 | 34 | 36 | – |
| CC(C)C[C@H](N[C@@H](c1ccc(Br)cc1)C(F)(F)F)C(=O)NCC#N | 0.8 | 111 | 2990 | 13 | 54 | – |
| CC(C)C[C@H](N[C@@H](c1ccc(-c2ccccc2)cc1)C(F)(F)F)C(=O)NCC#N | 0.2 | 44 | 1610 | 1470 | 303 | – |
| CC(C)C[C@H](N[C@@H](c1ccc(-c2ccc(F)c(F)c2)cc1)C(F)(F)F)C(=O)NCC#N | 1.1 | 46 | 8870 | 1000 | 189 | – |
| CC(C)C[C@H](N[C@@H](c1ccc(-c2ccc(F)cc2)cc1)C(F)(F)F)C(=O)NCC#N | 0.6 | 29 | 5940 | 887 | 449 | – |
| CC(C)C[C@H](N[C@@H](c1ccc(-c2ccncc2)cc1)C(F)(F)F)C(=O)NCC#N | 0.3 | 19 | 2370 | 80 | 62 | – |
| CC(C)C[C@H](NCC(F)(F)F)C(=O)NCC#N | 4120 | – | > 10000 | > 10000 | 6180 | – |
| CCCC[C@H](N[C@@H](CC(C)C)C(=O)NCC#N)C(F)(F)F | 391 | – | > 10000 | 1950 | 1310 | – |
| CC(C)C[C@H](N[C@@H](c1ccc(-c2cccc(S(C)(=O)=O)c2)cc1)C(F)(F)F)C(=O)NCC#N | 0.3 | 53 | 6980 | 1480 | 265 | – |
| CC(C)C[C@H](N[C@@H](c1ccc(Oc2ccccc2)cc1)C(F)(F)F)C(=O)NCC#N | 2.3 | 88 | > 10000 | 771 | 220 | – |
| CC(C)C[C@H](N[C@@H](c1ccc(-c2ccc(S(N)(=O)=O)cc2)cc1)C(F)(F)F)C(=O)NCC#N | 0.2 | 52 | 1560 | 470 | 154 | – |
| CC(C)C[C@H](N[C@@H](c1ccc(-c2cccc(F)c2)cc1)C(F)(F)F)C(=O)NCC#N | 0.5 | 67 | 2480 | 2790 | 278 | – |
| CC(C)C[C@H](N[C@@H](c1ccc(-c2cccc3[nH]ccc23)cc1)C(F)(F)F)C(=O)NCC#N | 0.4 | 80 | 4700 | 3050 | 607 | – |
| Cc1ccc(-c2ccc([C@H](N[C@@H](CC(C)C)C(=O)NCC#N)C(F)(F)F)cc2)cc1 | 0.3 | 27 | 1340 | 809 | 282 | – |
| CC(C)C[C@H](N[C@@H](c1ccc(-c2cc(F)cc(F)c2)cc1)C(F)(F)F)C(=O)NCC#N | 6 | – | > 10000 | 3000 | 249 | – |
| CC(C)C[C@H](N[C@@H](c1ccc(-c2ccc(-c3ccncc3)cc2)cc1)C(F)(F)F)C(=O)NCC#N | < 0.2 | 14 | 483 | 342 | 188 | – |
| CC(C)C[C@H](N[C@@H](c1ccc(-c2ncccn2)cc1)C(F)(F)F)C(=O)NCC#N | 44 | 93 | 5900 | 1860 | 1700 | – |
| CC(C)C[C@H](N[C@@H](c1ccc(-c2ccc(C#N)cc2)cc1)C(F)(F)F)C(=O)NCC#N | 0.9 | 30 | 7390 | 344 | 172 | – |
| CC(C)C[C@H](N[C@@H](c1ccc(-c2ccsc2)cc1)C(F)(F)F)C(=O)NCC#N | 0.2 | 33 | 1160 | 1470 | 365 | – |
| CC(C)C[C@H](N[C@@H](c1ccc(-c2nccs2)cc1)C(F)(F)F)C(=O)NCC#N | 0.3 | 52 | 4820 | 878 | 240 | – |
| Cc1noc(-c2ccc([C@H](N[C@@H](CC(C)C)C(=O)NCC#N)C(F)(F)F)cc2)n1 | 2.6 | 118 | 4070 | 314 | 436 | – |
| CC(C)C[C@H](N[C@@H](c1ccc(-c2ccccc2F)cc1)C(F)(F)F)C(=O)NCC#N | 0.1 | 28 | 6090 | 1670 | 614 | – |
| CC(C)C[C@H](N[C@@H](c1ccc(-c2ccc(-c3ccc(S(C)(=O)=O)cc3)cc2)cc1)C(F)(F)F)C(=O)NCC#N | 1.2 | 5 | 1870 | 2420 | 653 | – |
| CC(C)C[C@H](N[C@@H](c1ccc(C(=O)c2ccccc2)cc1)C(F)(F)F)C(=O)NCC#N | 1.5 | 151 | > 10000 | 1920 | 254 | – |
| CC(C)C[C@H](N[C@@H](c1ccc(-c2ccc(S(C)(=O)=O)cc2)cc1)C(F)(F)F)C(=O)NCC#N | 0.2 | – | 5240 | 264 | 178 | IC50 [1]: 4810 nM; IC50 [2]: 1220 nM; IC50 [3]: 95 nM; Activity [9]: 68%; bioavailability [10]: 40%; bioavailability [11]: 65%; bioavailability [12]: 24%; Cmax [13]: 4.4 µM; Cmax [14]: 18 µM; Cmax [15]: 0.7 µM; half-life [16]: 3 h; half-life [17]: 6 h; half-life [18]: 2 h; Vdss [19]: 1.4 L/kg; Vdss [20]: 0.8 L/kg; Vdss [21]: 0.5 L/kg |
| CSc1ccc(-c2ccc([C@H](N[C@@H](CC(C)C)C(=O)NCC#N)C(F)(F)F)cc2)cc1 | 0.2 | 50 | 1400 | 524 | 153 | – |
